The target in one assay is Stromelysin-1 (Homo sapiens, UniProt P08254). The experiment in a line: Inhibition of matrix metalloprotease-3 (MMP-3), stromelysin-1. In outline: (§1)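 Recombinant human enzymes (MMP-1, MMP-2, MMP-3) were used as the source for the inhibition measurements.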
In a further assay the target is T1, Interstitial collagenase (Homo sapiens, UniProt P03956).
T1 sequence (P03956 whole entry): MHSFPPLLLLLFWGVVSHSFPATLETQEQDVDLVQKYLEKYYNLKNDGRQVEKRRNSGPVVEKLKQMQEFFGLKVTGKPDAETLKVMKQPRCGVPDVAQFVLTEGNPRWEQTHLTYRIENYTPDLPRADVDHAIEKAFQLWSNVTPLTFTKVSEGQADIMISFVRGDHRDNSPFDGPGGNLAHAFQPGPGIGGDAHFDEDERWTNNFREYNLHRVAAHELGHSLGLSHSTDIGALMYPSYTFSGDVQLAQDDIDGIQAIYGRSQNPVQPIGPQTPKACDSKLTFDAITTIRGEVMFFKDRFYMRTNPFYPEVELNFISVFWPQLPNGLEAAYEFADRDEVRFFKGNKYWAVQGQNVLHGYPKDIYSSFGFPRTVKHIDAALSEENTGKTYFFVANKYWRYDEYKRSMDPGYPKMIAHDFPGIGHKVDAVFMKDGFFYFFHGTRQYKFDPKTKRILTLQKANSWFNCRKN
The experiment in a line: Inhibition of matrix metalloprotease-1 (MMP-1), fibroblast collagenase. In outline:
as §1

The target in assay [1] is 72 kDa type IV collagenase (Homo sapiens, UniProt P08253). The experiment in a line: Inhibition of matrix metalloprotease-2 (MMP-2), gelatinase-A. A digest of the protocol: as §1
Sequence of 72 kDa type IV collagenase (P08253 whole entry): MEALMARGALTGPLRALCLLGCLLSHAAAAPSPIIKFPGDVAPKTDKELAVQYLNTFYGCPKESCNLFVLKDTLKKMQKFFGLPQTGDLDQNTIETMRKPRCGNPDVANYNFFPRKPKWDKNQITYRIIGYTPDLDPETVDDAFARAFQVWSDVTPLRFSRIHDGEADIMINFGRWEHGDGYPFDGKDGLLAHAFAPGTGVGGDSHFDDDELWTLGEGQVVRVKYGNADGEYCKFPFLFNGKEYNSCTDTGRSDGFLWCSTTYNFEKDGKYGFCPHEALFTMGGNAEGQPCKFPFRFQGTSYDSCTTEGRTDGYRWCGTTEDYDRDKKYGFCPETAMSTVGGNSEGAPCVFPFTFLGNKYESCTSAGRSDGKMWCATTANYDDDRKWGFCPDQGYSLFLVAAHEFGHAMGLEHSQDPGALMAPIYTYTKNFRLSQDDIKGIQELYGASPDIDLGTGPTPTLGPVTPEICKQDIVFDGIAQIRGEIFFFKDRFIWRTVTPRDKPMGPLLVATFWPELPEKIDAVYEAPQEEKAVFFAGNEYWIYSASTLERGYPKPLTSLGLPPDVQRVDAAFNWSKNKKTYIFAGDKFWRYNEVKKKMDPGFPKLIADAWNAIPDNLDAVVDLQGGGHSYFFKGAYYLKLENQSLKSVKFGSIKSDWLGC

Sequence of Stromelysin-1 (P08254 whole entry): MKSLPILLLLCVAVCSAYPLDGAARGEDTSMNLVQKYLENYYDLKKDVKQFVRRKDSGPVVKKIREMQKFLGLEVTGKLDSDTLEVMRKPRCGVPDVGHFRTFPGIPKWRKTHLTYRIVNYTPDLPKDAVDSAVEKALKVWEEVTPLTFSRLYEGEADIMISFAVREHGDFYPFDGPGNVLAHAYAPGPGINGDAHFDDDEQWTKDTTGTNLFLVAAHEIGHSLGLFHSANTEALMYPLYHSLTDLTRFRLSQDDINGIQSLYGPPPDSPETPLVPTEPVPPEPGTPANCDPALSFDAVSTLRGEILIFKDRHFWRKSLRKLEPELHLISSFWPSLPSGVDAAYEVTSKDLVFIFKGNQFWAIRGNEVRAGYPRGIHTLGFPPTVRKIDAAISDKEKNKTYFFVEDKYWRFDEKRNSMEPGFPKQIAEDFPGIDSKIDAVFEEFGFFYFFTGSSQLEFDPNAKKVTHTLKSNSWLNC

Consider `COc1ccc(S(=O)(=O)[C@H](CCCCc2ccccc2)[C@@H](C)C(=O)NO)cc1`, for which the Ki turned out to be 500 nM on Stromelysin-1, 2000 nM at Interstitial collagenase and 10 nM in assay [1].
Regarding `COc1ccc(S(=O)(=O)C(CCc2ccccc2)CC(=O)NO)cc1` (centres undefined), the Ki is 200 nM at Stromelysin-1, 4000 nM on Interstitial collagenase and 30 nM in assay [1].
As to `COc1ccc(S(=O)(=O)C(C)(CCCCc2ccccc2)CC(=O)NO)cc1` (centres undefined), the Ki at Stromelysin-1 was 1000 nM; at Interstitial collagenase, 2000 nM; in assay [1], 50 nM.
For `COc1ccc(S(=O)(=O)C(CCCCc2ccccc2)CC(=O)NO)cc1` (centres undefined), in that order: 700 nM, 5000 nM and 20 nM.
For `COc1ccc(S(=O)(=O)C(CCCCc2ccccc2)CC(=O)NO)cc1OC` (centres undefined), in that order: more than 10000 nM, more than 10000 nM and more than 10000 nM.
For `COc1ccc(S(=O)(=O)C(CC(=O)NO)Cc2ccccc2)cc1` (centres undefined), in that order: 300 nM, 1000 nM and 20 nM.
As to `COc1ccc(S(=O)(=O)C(CCCCc2ccccc2)C(C)C(=O)NO)cc1` (centres undefined), the Ki is 600 nM on Stromelysin-1, 2000 nM at Interstitial collagenase and 60 nM in assay [1].
The like results for `COc1ccc(S(=O)(=O)C(CCCc2ccccc2)CC(=O)NO)cc1` (centres undefined) were, in that order, 600 nM, 2000 nM and 50 nM.

These data come from ChEMBL document CHEMBL1132697, “Dual inhibition of phosphodiesterase 4 and matrix metalloproteinases by an (arylsulfonyl)hydroxamic acid template” (J Med Chem, 1999).
